Measurements taken from ChEMBL document CHEMBL1124553, “Brain-specific chemical delivery systems for beta-lactam antibiotics. In vitro and in vivo studies of some dihydropyridine and dihydroisoquinoline derivatives of benzylpenicillin in rats” (J Med Chem, 1989).
Blank lines part the entries; values can stand above or below the molecule they belong to.

Key:
[1] = Half-life for disappearance of compound from dog whole blood; format: ADME, organism-based, Canis lupus familiaris
In short: (§1)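 Freshly collected whole blood, or 10% w/v brain homogenate in pH 7.4 phosphate buffer (ionic strength 0.15), was prewarmed to 37 °C. Compound was spiked from an 8 mM DMSO stock to 40 µM final. Timed samples were quenched in 8% DMSO/acetonitrile, centrifuged, filtered and analyzed by reversed-phase C8 HPLC with UV detection. K came from linear regression of log peak height versus time, with t1/2 derived from it. Values are mean ± SE of three determinations in different animal samples.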

[2] = Half-life for disappearance of compound from human whole blood; format: ADME, organism-based; in short: as §1
[3] = Half-life for disappearance of compound from rabbit 10% brain homogenate; format: ADME, Oryctolagus cuniculus; in short: as §1
[4] = Half-life for disappearance of compound from rabbit whole blood; format: ADME, organism-based, Oryctolagus cuniculus; in short: as §1
[5] = Half-life for disappearance of compound from rat 10% brain homogenate; format: ADME; in short: as §1
[6] = Half-life for disappearance of compound from rat whole blood; format: ADME, organism-based; in short: as §1
Canis familiaris = species on record: Canis familiaris; assay: Pseudo first-order rate constant (K) for disappearance of compound from dog whole blood; format: ADME, organism-based, Canis lupus familiaris; in short: as §1
Homo sapiens = species on record: Homo sapiens; assay: Pseudo first-order rate constant (K) for disappearance of compound from human whole blood; format: ADME, organism-based; in short: as §1
Oryctolagus cuniculus [7] = species on record: Oryctolagus cuniculus; assay: Pseudo first-order rate constant (K) for disappearance of compound from rabbit 10% brain homogenate; format: ADME
In short: (§2)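 Freshly collected whole blood (rat trunk blood; rabbit) or 10% w/v brain homogenate made in pH 7.4 phosphate buffer (μ = 0.15), prewarmed to 37 °C. Compound added from 8 mM DMSO stock to a final 40 μM. Timed 0.3 mL samples were quenched in 8% DMSO/acetonitrile, centrifuged, filtered and analysed by reversed-phase C8 HPLC-UV. K came from linear regression of log peak height versus time; n=3 animal samples.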

Oryctolagus cuniculus [8] = species on record: Oryctolagus cuniculus; assay: Pseudo first-order rate constant (K) for disappearance of compound from rabbit whole blood; format: ADME, organism-based; in short: as §2
Rattus norvegicus [9] = species on record: Rattus norvegicus; assay: Pseudo first-order rate constant (K) for disappearance of compound from rat 10% brain homogenate; format: ADME; in short: as §2
[10] = Pseudo first-order rate constant (K) for disappearance of compound from rat whole blood; format: ADME, tissue-based; in short: as §2
Rattus norvegicus [11] = species on record: Rattus norvegicus; assay: Half-life for disappearance of compound from rat whole blood; Compound was unstable; format: ADME, organism-based; settings: in vitro; in short: as §1
Rattus norvegicus [12] = species on record: Rattus norvegicus; assay: Pseudo first-order rate constant (K) for disappearance of compound from rat whole blood; Compound was unstable; format: ADME, organism-based; in short: as §2
Rattus norvegicus [13] = assay: Concentration of compound in rat kidney after intravenous injection of 20 mg/kg benzyl-penicillin after 1 min; format: functional, organism-based; parameters: dose 20 mg/kg
In short: (§3)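 Male Sprague-Dawley rats (200-250 g), conscious, received 60 µmol/kg (equimolar to 20 mg/kg benzylpenicillin) by tail-vein injection. Benzylpenicillin K was given in water/ethanol/propylene glycol, and the delivery systems in ethanol:propylene glycol 7:3, at 20 mg/mL. Rats were decapitated at set times (4-6 per point), with trunk blood heparinized and brain, kidney, liver and lung frozen. Benzylpenicillin was measured by disk microbioassay (Bacillus subtilis ATCC 6633) after >5-volume sterile-water dilution or homogenization, against matrix calibration curves; assay limit 0.05 µg/mL.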

Rattus norvegicus [14] = assay: Concentration of compound in rat kidney after intravenous injection of 20 mg/kg benzyl-penicillin after 20 min; format: functional, organism-based; parameters: dose 20 mg/kg; in short: as §3
Rattus norvegicus [15] = assay: Concentration of compound in rat kidney after intravenous injection of 20 mg/kg benzyl-penicillin after 3 min; format: functional, organism-based; parameters: dose 20 mg/kg; in short: as §3
Rattus norvegicus [16] = assay: Concentration of compound in rat kidney after intravenous injection of 20 mg/kg benzyl-penicillin after 40 min; format: functional, organism-based; parameters: dose 20 mg/kg; in short: as §3
Rattus norvegicus [17] = assay: Concentration of compound in rat kidney after intravenous injection of 20 mg/kg benzyl-penicillin after 5 min; format: functional, organism-based; parameters: dose 20 mg/kg; in short: as §3
Rattus norvegicus [18] = assay: Concentration of compound in rat kidney after intravenous injection of 20 mg/kg benzyl-penicillin after 60 min; format: functional, organism-based; parameters: dose 20 mg/kg; in short: as §3
Rattus norvegicus [19] = assay: Concentration of compound in rat kidney after intravenous injection of 20 mg/kg benzyl-penicillin after 10 min; format: functional, organism-based; parameters: dose 20 mg/kg; in short: as §3
Rattus norvegicus [20] = assay: Concentration of compound in rat liver after intravenous injection of 20 mg/kg benzyl-penicillin after 1 min; format: functional, organism-based; parameters: dose 20 mg/kg; in short: as §3
Rattus norvegicus [21] = assay: Concentration of compound in rat liver after intravenous injection of 20 mg/kg benzyl-penicillin after 10 min; format: functional, organism-based; parameters: dose 20 mg/kg; in short: as §3
Rattus norvegicus [22] = assay: Concentration of compound in rat liver after intravenous injection of 20 mg/kg benzyl-penicillin after 20 min; format: functional, organism-based; parameters: dose 20 mg/kg; in short: as §3
Rattus norvegicus [23] = assay: Concentration of compound in rat liver after intravenous injection of 20 mg/kg benzyl-penicillin after 3 min; format: functional, organism-based; parameters: dose 20 mg/kg; in short: as §3
Rattus norvegicus [24] = assay: Concentration of compound in rat liver after intravenous injection of 20 mg/kg benzyl-penicillin after 40 min; format: functional, organism-based; parameters: dose 20 mg/kg; in short: as §3
Rattus norvegicus [25] = assay: Concentration of compound in rat liver after intravenous injection of 20 mg/kg benzyl-penicillin after 5 min; format: functional, organism-based; parameters: dose 20 mg/kg; in short: as §3
Rattus norvegicus [26] = assay: Concentration of compound in rat blood after intravenous injection of 20 mg/kg benzyl-penicillin after 1 min; format: functional, organism-based; parameters: dose 20 mg/kg; in short: as §3
Rattus norvegicus [27] = assay: Concentration of compound in rat blood after intravenous injection of 20 mg/kg benzyl-penicillin after 10 min; format: functional, organism-based; parameters: dose 20 mg/kg; in short: as §3
Rattus norvegicus [28] = assay: Concentration of compound in rat blood after intravenous injection of 20 mg/kg benzyl-penicillin after 20 min; format: functional, organism-based; parameters: dose 20 mg/kg; in short: as §3
Rattus norvegicus [29] = assay: Concentration of compound in rat blood after intravenous injection of 20 mg/kg benzyl-penicillin after 3 min; format: functional, organism-based; parameters: dose 20 mg/kg; in short: as §3
Rattus norvegicus [30] = assay: Concentration of compound in rat blood after intravenous injection of 20 mg/kg benzyl-penicillin after 40 min; format: functional, organism-based; parameters: dose 20 mg/kg; in short: as §3
Rattus norvegicus [31] = assay: Concentration of compound in rat blood after intravenous injection of 20 mg/kg benzyl-penicillin after 5 min; format: functional, organism-based; parameters: dose 20 mg/kg; in short: as §3
Rattus norvegicus [32] = assay: Concentration of compound in rat blood after intravenous injection of 20 mg/kg benzyl-penicillin after 60 min; format: functional, organism-based; parameters: dose 20 mg/kg; in short: as §3
Rattus norvegicus [33] = assay: Concentration of compound in rat brain after intravenous injection of 20 mg/kg benzyl-penicillin after 1 min; format: functional, organism-based; parameters: dose 20 mg/kg; in short: as §3
Rattus norvegicus [34] = assay: Concentration of compound in rat brain after intravenous injection of 20 mg/kg benzyl-penicillin after 10 min; format: functional, organism-based; parameters: dose 20 mg/kg; in short: as §3
Rattus norvegicus [35] = assay: Concentration of compound in rat brain after intravenous injection of 20 mg/kg benzyl-penicillin after 20 min; format: functional, organism-based; parameters: dose 20 mg/kg; in short: as §3
Rattus norvegicus [36] = assay: Concentration of compound in rat brain after intravenous injection of 20 mg/kg benzyl-penicillin after 3 min; format: functional, organism-based; parameters: dose 20 mg/kg; in short: as §3
Rattus norvegicus [37] = assay: Concentration of compound in rat brain after intravenous injection of 20 mg/kg benzyl-penicillin after 40 min; format: functional, organism-based; parameters: dose 20 mg/kg; in short: as §3
Rattus norvegicus [38] = assay: Concentration of compound in rat brain after intravenous injection of 20 mg/kg benzyl-penicillin after 5 min; format: functional, organism-based; parameters: dose 20 mg/kg; in short: as §3
Rattus norvegicus [39] = assay: Concentration of compound in rat liver after intravenous injection of 20 mg/kg benzyl-penicillin after 60 min; format: functional, organism-based; parameters: dose 20 mg/kg; in short: as §3
Rattus norvegicus [40] = assay: Concentration of compound in rat lung after intravenous injection of 20 mg/kg benzyl-penicillin after 1 min; format: functional, organism-based; parameters: dose 20 mg/kg; in short: as §3
Rattus norvegicus [41] = assay: Concentration of compound in rat lung after intravenous injection of 20 mg/kg benzyl-penicillin after 10 min; format: functional, organism-based; parameters: dose 20 mg/kg; in short: as §3
Rattus norvegicus [42] = assay: Concentration of compound in rat lung after intravenous injection of 20 mg/kg benzyl-penicillin after 20 min; format: functional, organism-based; parameters: dose 20 mg/kg; in short: as §3
Rattus norvegicus [43] = assay: Concentration of compound in rat lung after intravenous injection of 20 mg/kg benzyl-penicillin after 3 min; format: functional, organism-based; parameters: dose 20 mg/kg; in short: as §3
Rattus norvegicus [44] = assay: Concentration of compound in rat lung after intravenous injection of 20 mg/kg benzyl-penicillin after 40 min; format: functional, organism-based; parameters: dose 20 mg/kg; in short: as §3
Rattus norvegicus [45] = assay: Concentration of compound in rat lung after intravenous injection of 20 mg/kg benzyl-penicillin after 5 min; format: functional, organism-based; parameters: dose 20 mg/kg; in short: as §3
Rattus norvegicus [46] = assay: Concentration of compound in rat lung after intravenous injection of 20 mg/kg benzyl-penicillin after 60 min; format: functional, organism-based; parameters: dose 20 mg/kg; in short: as §3
Rattus norvegicus [47] = assay: Concentration of compound in rat brain after intravenous injection of 20 mg/kg benzyl-penicillin after 60 min; format: functional, organism-based; parameters: dose 20 mg/kg; in short: as §3

half-life [1]: 14.5 min
half-life [2]: 9.1 min
half-life [3]: 23.4 min
half-life [4]: 3 min
half-life [5]: 92.1 min
half-life [6]: 1.9 min
K (Canis familiaris): 0.048 min⁻¹
K (Homo sapiens): 0.078 min⁻¹
K (Oryctolagus cuniculus [7]): 0.03 min⁻¹
K (Oryctolagus cuniculus [8]): 0.23 min⁻¹
K (Rattus norvegicus [9]): 0.008 min⁻¹
K [10]: 0.362 min⁻¹
Structure (SMILES): C[n+]1cccc(C(=O)NCCOC(=O)C2N3C(=O)C(NC(=O)Cc4ccccc4)C3SC2(C)C)c1.[I-] (centres undefined)

half-life [1]: 4.1 min
half-life [2]: 16.2 min
half-life [3]: 4 min
half-life [4]: 0.8 min
half-life [5]: 2.4 min
T1/2 (Rattus norvegicus [11]): Unstable
K (Rattus norvegicus [12]): Unstable
K (Canis familiaris): 0.168 min⁻¹
K (Homo sapiens): 0.043 min⁻¹
K (Oryctolagus cuniculus [7]): 0.174 min⁻¹
K (Oryctolagus cuniculus [8]): 0.903 min⁻¹
K (Rattus norvegicus [9]): 0.296 min⁻¹
Structure (SMILES): CN1C=CCC(C(=O)OCCOC(=O)C2N3C(=O)C(NC(=O)Cc4ccccc4)C3SC2(C)C)=C1 (centres undefined)
Concentration (Rattus norvegicus [13]): 37.9 µg/mL
Concentration (Rattus norvegicus [14]): 10.3 µg/mL
Concentration (Rattus norvegicus [15]): 56.4 µg/mL
Concentration (Rattus norvegicus [16]): 3.4 µg/mL
Concentration (Rattus norvegicus [17]): 54.6 µg/mL
Concentration (Rattus norvegicus [18]): 2.1 µg/mL
Concentration (Rattus norvegicus [19]): 30.3 µg/mL
Concentration (Rattus norvegicus [20]): 11.1 µg/mL
Concentration (Rattus norvegicus [21]): 11.4 µg/mL
Concentration (Rattus norvegicus [22]): 4.7 µg/mL
Concentration (Rattus norvegicus [23]): 10.9 µg/mL
Concentration (Rattus norvegicus [24]): 1.5 µg/mL
Concentration (Rattus norvegicus [25]): 12.6 µg/mL
Concentration (Rattus norvegicus [26]): 22.7 µg/mL
Concentration (Rattus norvegicus [27]): 5.6 µg/mL
Concentration (Rattus norvegicus [28]): 1.9 µg/mL
Concentration (Rattus norvegicus [29]): 9 µg/mL
Concentration (Rattus norvegicus [30]): 0.7 µg/mL
Concentration (Rattus norvegicus [31]): 10.7 µg/mL
Concentration (Rattus norvegicus [32]): 0.3 µg/mL
Concentration (Rattus norvegicus [33]): 8.8 µg/mL
Concentration (Rattus norvegicus [34]): 3.9 µg/mL
Concentration (Rattus norvegicus [35]): 2.4 µg/mL
Concentration (Rattus norvegicus [36]): 3.5 µg/mL
Concentration (Rattus norvegicus [37]): 1.1 µg/mL
Concentration (Rattus norvegicus [38]): 3.7 µg/mL
Concentration (Rattus norvegicus [39]): 0.6 µg/mL
Concentration (Rattus norvegicus [40]): 37.7 µg/mL
Concentration (Rattus norvegicus [41]): 24.5 µg/mL
Concentration (Rattus norvegicus [42]): 7.2 µg/mL
Concentration (Rattus norvegicus [43]): 32.4 µg/mL
Concentration (Rattus norvegicus [44]): 5 µg/mL
Concentration (Rattus norvegicus [45]): 31.2 µg/mL
Concentration (Rattus norvegicus [46]): 2.8 µg/mL
Concentration (Rattus norvegicus [47]): 0.7 µg/mL
